The record followed here is the EternaBench riboswitch data.

The test system of the series is MS2 coat protein. Kind of series: apparent Kd, MS2 coat protein; higher = weaker binding; RNA-MaP array; tryptophan 2.4 mM where present. The essentials:
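The apparent Kd is the median of filtered binding-curve fits, one per cluster, to green signal normalised to red-channel RNA signal and control-cluster median Fmax. The clusters were on Illumina sequencing chips, and stalled E. coli RNA polymerase had transcribed the designs on them. Titration used SNAP-549-labelled MS2 coat protein from 0.7 or 1.5 nM, doubling to 3 µM, without and then with constant ligand, in 100 mM Tris-HCl pH 7.5, 80 mM KCl, 4 mM MgCl2, BSA, DTT, yeast tRNA and Tween-20.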

[1] abbreviates: designed as: OFF switch for tryptophan, no ligand.
Where [2] appears, read: ligand present: tryptophan, designed as: OFF switch for tryptophan.
Where [3] appears, read: designed as: ON switch for tryptophan, no ligand.
The mark [4] stands for this setting: ligand present: tryptophan, designed as: ON switch for tryptophan.

“UGAUACCAGUCGGCCGCCACUACAUGAGGAUCACCCAUGUAUGGGUCAAUGCUAGAUACUAGCAGUAGGACCGGGACUGGUAUCU”: the apparent Kd – broadly, a dissociation constant that holds for the conditions of the assay – was 11.4 nM under setting [1] and 36.1 nM under setting [2].
As for “UAACAUGAGGAUCACCCAUGUAUACUAAGUCGAGGACCGGUACGGCCGCCACUCGAACUUCAAGAAUAGGCGGUAAAUGUAAGUA”, the “apparent Kd” value was 11.5 nM under setting [1] and 13.3 nM under setting [2].
With “CCAUUGAUGACGGCCGCCACUGUCUACAUGAGGAUCACCCAUGUAUAGCAGGGUGGACCUAUGGACAGGACCGGGUCACUUGUCC”, the “apparent Kd” value was 11 nM under setting [1] and 12.3 nM under setting [2].
For “CUAUAUGGAAACAUAUAGAAGCGAAAGCAACGAGGACCGGUACGGCCGCCACUCGAAGAGUGGUGGACAUGAGGAUCACCCAUGU”, the “apparent Kd” value is 63.3 nM under setting [3] and 52.8 nM under setting [4].
With “UUGCCCAGUACGGCCGCCACUGUGUGCAGGGAACCCAGGUCCACAUGAGGAUCACCCAUGUACAGCAGGACCGGGUACUUGCAAU”, the “apparent Kd” value reads like this: under setting [1], 9.03 nM; under setting [2], 11.7 nM.
In the case of “CUAUAAAUAGCGGCCGCCACUUACUCAUGAGGUAACAACAUGAGGAUCACCCAUGUUUGAGGAUCAAGGACCGGGCUAUUUAUAG”, the “apparent Kd” value under setting [3] stood at 29.8 nM and the “apparent Kd” value under setting [4] was 17.6 nM.
For “UUAUGCAGGUCGGCCGCCACUACACACAUGAGGAUCACCCAUGUAGUUACUGGGUGAAGUGGCAGUAGGACCGGGACCUGCAUAU”, the “apparent Kd” value under setting [3] came to 371 nM and the “apparent Kd” value under setting [4] came to 227 nM.
As to “CCUAUGCAGUCGGCCGCCACUGAUAAAGUUAUCUUUACCUCAGAAACAUGAGGAUCACCCAUGUACAGGACCGGGACUGUAUAGG”, the “apparent Kd” value reads like this: under setting [1], 12.7 nM; under setting [2], 19.8 nM.
For “AAUAAUAUCCUCAUGUGAGUCGUACCAUAACGAGGACCGGUACGGCCGCCACUCGAACAUGAGGAUCACCCAUGUAGGUAUGAUA”, the “apparent Kd” value is, setting by setting: under setting [3], 85.9 nM; under setting [4], 200 nM.
For “GGUAUGUAUUCGGAAACGAAUGCAUACCAACGAGGACCGGUACGGCCGCCACUCGGCCGUGAUCAACAUGAGGAUCACCCAUGUA”, the “apparent Kd” value under setting [1] was found to be 15.8 nM and the “apparent Kd” value under setting [2] was determined as 26.8 nM.
“ACAUGAGGAUCACCCAUGUUUGAUGUUCCUCGAGGACCGGUACGGCCGCCACUCGAACGAGUGGCGCGCGAGUGCGCACUCGCGC”: the “apparent Kd” value is, setting by setting: under setting [3], 12.2 nM; under setting [4], 12.5 nM.
On to “GGGAGGGAGGCGGCCGCCACUGAUUUUCAUAUAUAUAUAACAUGAGGAUCACCCAUGUAGAUAUACAGGACCGGGCCUUUUUUUU”, for which the “apparent Kd” value runs as follows: under setting [3], 20.4 nM; under setting [4], 19.5 nM.
Turning to “AUGCAUAGCACGGCCGCCACUCCAUGUAAACAUGAGGAUCACCCAUGUAAUUUGGAUGUUUUAUAGAGGACCGGGUGAAAUGCAA”, the “apparent Kd” value was 8.88 nM under setting [1] and 15.1 nM under setting [2].
Take “AUGGAGACCUCGGCCGCCACUCUCCAUGAGGAUCUCCCAUGUAACAUGAGGAUCACCCAUGUACUGAGGACCGGGAGGUCCUUGA”: the “apparent Kd” value under setting [3] stood at 9.9 nM and the “apparent Kd” value under setting [4] amounted to 10.8 nM.
The like results for “AGAAUAUAGUCGGCCGCCACUCUACAAACAUGAGGAUCACCCAUGUUCACAUAGUGGAAACACAUGAGGACCGGGACAUAGGCAU” were, in that order, 15.6 nM and 14.2 nM.
For “UGUAUUGGAAACAGUACUAGUGAUCCGGUCCGAGGACCGGUACGGCCGCCACUCGAUAUAAAUAAACAUGAGGAUCACCCAUGUA”, the “apparent Kd” value runs as follows: under setting [1], 14.9 nM; under setting [2], 29.8 nM.
As for “GGAUGGAACUCGGCCGCCACUGGUGAUCCUAAUGUACAUGAGGAUCACCCAUGUACAUGAGAAGAUAGGACCGGGAGAUAACAUG”, the “apparent Kd” value under setting [3] worked out at 27.7 nM and the “apparent Kd” value under setting [4] was found to be 19.8 nM.
Take “AUUCAUGGAAACAUGACAUACAUUACCGGUCGAGGACCGGUACGGCCGCCACUCGGUUGGUGGCACAUGAGGAUCACCCAUGUUA”: the “apparent Kd” value was 26.8 nM under setting [3] and 26.7 nM under setting [4].
With “GAUACUAUGAAAGUAGUAUCUACGUGUUGACGAGGACCGGUACGGCCGCCACUCGACAUGAGGAUCACCCAUGUAUAGAAUAUGU”, the “apparent Kd” value under setting [3] was 20.6 nM and the “apparent Kd” value under setting [4] amounted to 14.8 nM.
As to “GACCCAUGAGUUGUAAAAGCUCAUGGGUCGCGAGGACCGGUACGGCCGCCACUCGGCUGUACAUGAGGAUCACCCAUGUCAGGGU”, the “apparent Kd” value reads like this: under setting [3], 134 nM; under setting [4], 761 nM.
The like results for “AAUAAACAUGAGGAUCACCCAUGUUGUUGACGAGGACCGGUACGGCCGCCACUCGACAUGAGGAUCACCCAUGUUGUCACAUGAG” were, in that order, 180 nM and 151 nM.
Consider “GCGACCCUGAGAUCCUGCGUAACGUGAACACGAGGACCGGUACGGCCGCCACUCGAGAGAACAUGAGGAUCACCCAUGUCUGAGC”, for which the “apparent Kd” value is, setting by setting: under setting [1], 20.4 nM; under setting [2], 22.2 nM.
